Activity calls are given as the source filed them. No cut-off for these calls is given here.
Columns and labels:
Adenosine receptor A1 = biological target: T1, Adenosine receptor A1 (Homo sapiens, UniProt P30542); test: Displacement of [3H]DPCPX from human recombinant adenosine A1 receptor expressed in CHO-K1 cells after 60 mins; type: cell-based
T1 sequence (P30542 whole entry): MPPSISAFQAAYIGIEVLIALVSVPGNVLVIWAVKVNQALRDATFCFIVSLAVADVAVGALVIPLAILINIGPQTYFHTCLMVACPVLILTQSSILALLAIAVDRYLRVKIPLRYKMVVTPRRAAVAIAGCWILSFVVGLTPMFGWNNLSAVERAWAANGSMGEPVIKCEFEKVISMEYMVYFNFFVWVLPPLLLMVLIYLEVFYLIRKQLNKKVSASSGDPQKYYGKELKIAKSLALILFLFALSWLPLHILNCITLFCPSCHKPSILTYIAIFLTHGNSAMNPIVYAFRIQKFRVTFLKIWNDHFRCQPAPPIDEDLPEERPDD

Adenosine receptor A2a [1] = biological target: T2, Adenosine receptor A2a (Homo sapiens, UniProt P29274); test: Antagonist activity at human adenosine A2A receptor expressed in HEK293 cells assessed as inhibition of NECA-induced cAMP accumulation incubated for 10 mins prior to NECA addition; type: functional, cell-based
T2 sequence (P29274 whole entry): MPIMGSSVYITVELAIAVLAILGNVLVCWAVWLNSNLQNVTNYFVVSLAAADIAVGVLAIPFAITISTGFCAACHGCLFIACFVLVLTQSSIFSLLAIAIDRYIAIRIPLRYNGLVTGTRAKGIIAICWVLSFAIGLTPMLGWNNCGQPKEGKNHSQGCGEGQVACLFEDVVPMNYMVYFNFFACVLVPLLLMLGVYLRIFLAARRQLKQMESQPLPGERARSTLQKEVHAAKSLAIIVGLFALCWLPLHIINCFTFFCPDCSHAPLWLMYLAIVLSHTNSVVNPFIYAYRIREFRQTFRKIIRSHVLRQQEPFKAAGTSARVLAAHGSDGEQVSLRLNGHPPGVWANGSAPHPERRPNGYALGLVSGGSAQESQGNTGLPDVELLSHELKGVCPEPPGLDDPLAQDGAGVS
Summary of the method: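 HEK-293 cells stably expressing human A2A, plated 48 h ahead. They were pretreated 10 min at 37 °C with 0.5 mM Ro20-1724 and 2 IU/mL adenosine deaminase, then compound (10^-4 to 10^-10 M) for 10 min at 37 °C, then 100 nM NECA for 20 min. cAMP was extracted and measured by enzyme immunoassay. IC50 came from nonlinear regression of four independent experiments.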

Adenosine receptor A2a [2] = biological target: T2, Adenosine receptor A2a; test: Displacement of [3H]ZM241385 from human recombinant adenosine A2A receptor expressed in HEK293 cells after 1 hr by competitive binding assay; type: cell-based
Summary of the method: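 HEK293 membranes expressing human A2A receptor pretreated with 2 IU/mL adenosine deaminase, 30 min at 37 °C. Competition with [3H]ZM241385 at its Kd (2 nM) using 5–10 µg protein and test compound 0.01–10,000 nM, 1 h at 4 °C in 50 mM Tris-HCl pH 7.4, 10 mM MgCl2. Nonspecific binding with 10 µM unlabeled ZM241385. Ki via Cheng–Prusoff; four experiments in triplicate.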

Mus musculus [3] = test: Induction of limbic movement in CD1 mouse at 20 to 200 mg/kg, po after 60 to 240 mins by Irwin test; type: functional, organism-based; settings: Limbic system
Summary of the method: (§1)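 Irwin test in CD-1 mice, 5–6 weeks old, 4 per group. Compounds suspended in 0.1% Tween 80 in 0.5% CMC and given orally at 20, 100 and 200 mg/kg in 10 mL/kg. Behaviour recorded by camera at 60 and 240 min after dosing; stereotypies scored: sniffing (limbic), licking and biting (striatal).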

[4] = biological target: T3, Adenosine receptor A3 (Homo sapiens) (UniProt P0DMS8); test: Inhibition of human adenosine A3 receptor at 10 uM
T3 sequence (whole entry): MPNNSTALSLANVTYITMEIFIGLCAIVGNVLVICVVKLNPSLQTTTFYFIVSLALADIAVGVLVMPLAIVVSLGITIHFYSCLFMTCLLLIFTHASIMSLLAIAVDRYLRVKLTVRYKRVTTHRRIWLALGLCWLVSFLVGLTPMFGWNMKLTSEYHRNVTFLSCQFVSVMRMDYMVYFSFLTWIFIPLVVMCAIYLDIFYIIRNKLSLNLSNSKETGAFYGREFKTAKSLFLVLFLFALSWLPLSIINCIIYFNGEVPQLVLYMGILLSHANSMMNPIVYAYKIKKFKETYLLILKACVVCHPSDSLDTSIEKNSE

Adenosine receptor A2a [5] = biological target: T2, Adenosine receptor A2a; test: Inhibition of human recombinant adenosine A2A receptor expressed in HEK293 cells at 10 uM; type: cell-based
[6] = biological target: T3, Adenosine receptor A3 (Homo sapiens); test: Binding affinity to human adenosine A3 receptor
[7] = biological target: T4, Adenosine receptor A1 (Homo sapiens) (UniProt P30542); test: Inhibition of human recombinant adenosine A1 receptor expressed in CHO-K1 cells at 10 uM; type: cell-based
T4 sequence (whole entry): T1 sequence (P30542 whole entry)

Mus musculus [8] = test: Induction of striatal movement in CD1 mouse at 20 to 200 mg/kg, po after 60 to 240 mins by Irwin test; type: functional, organism-based; summary of the method: as §1

For `CCCCc1nc(N)c2nc(-n3nccn3)n(C)c2n1` [ST1535], the Ki (Adenosine receptor A1) was 100 nM and the IC50 (Adenosine receptor A2a [1]) was 430 nM.
Molecule `C[C@@H](O)CCc1nc(N)c2nc(-n3nccn3)n(C)c2n1` has a Ki (Adenosine receptor A2a [2]) of 7.5 nM and a Ki (Adenosine receptor A1) of 34 nM.
`CCCC(O)c1nc(N)c2nc(-n3nccn3)n(C)c2n1` (racemic) was tested, and the Activity (Mus musculus [3]) was “Active”, the inhibition [4] was 55% and the inhibition (Adenosine receptor A2a [5]) was “Active”. The Activity [6] was “inactive”, the inhibition [7] was “Active” and the Ki (Adenosine receptor A1) was 160 nM. For the same molecule, the Activity (Mus musculus [8]) was “Active”.
With `CC(O)CCc1nc(N)c2nc(-n3nccn3)n(C)c2n1` (racemic) the Activity (Mus musculus [3]) was “Active”, the inhibition [4] was 61% and the Ki (Adenosine receptor A2a [2]) was 8.4 nM. The inhibition (Adenosine receptor A2a [5]) was “Active”, the Activity [6] was “inactive” and the inhibition [7] was “Active”. The Ki (Adenosine receptor A1) was 34 nM and the Activity (Mus musculus [8]) was “Active”.
For `CC(=O)CCc1nc(N)c2nc(-n3nccn3)n(C)c2n1`, the Activity (Mus musculus [3]) was “Active”, the inhibition [4] was 56% and the inhibition (Adenosine receptor A2a [5]) was “Active”. The Activity [6] was “inactive”, the inhibition [7] was “Active” and the Activity (Mus musculus [8]) was “Active”.
`C[C@H](O)CCc1nc(N)c2nc(-n3nccn3)n(C)c2n1` showed a Ki (Adenosine receptor A1) of 53 nM.
For `Cn1c(-n2nccn2)nc2c(N)nc(CCCCO)nc21`, the inhibition [4] was 47%, the inhibition (Adenosine receptor A2a [5]) was “Active” and the Activity [6] was “inactive”. The inhibition [7] was “Active” and the Ki (Adenosine receptor A1) was 150 nM.
Molecule `CCC(O)Cc1nc(N)c2nc(-n3nccn3)n(C)c2n1` (configuration not stated) has a Ki (Adenosine receptor A2a [2]) of 64 nM.

— ChEMBL document CHEMBL2396554, “Synthesis and biological evaluation of metabolites of 2-n-butyl-9-methyl-8-[1,2,3]triazol-2-yl-9H-purin-6-ylamine (ST1535), a potent antagonist of the A2A adenosine receptor for the treatment of Parkinson's disease” (J Med Chem, 2013)
